For assay [1], the target named is T1, Dual specificity protein phosphatase 6 (Rattus norvegicus, UniProt Q64346).
T1 sequence (Q64346 whole entry): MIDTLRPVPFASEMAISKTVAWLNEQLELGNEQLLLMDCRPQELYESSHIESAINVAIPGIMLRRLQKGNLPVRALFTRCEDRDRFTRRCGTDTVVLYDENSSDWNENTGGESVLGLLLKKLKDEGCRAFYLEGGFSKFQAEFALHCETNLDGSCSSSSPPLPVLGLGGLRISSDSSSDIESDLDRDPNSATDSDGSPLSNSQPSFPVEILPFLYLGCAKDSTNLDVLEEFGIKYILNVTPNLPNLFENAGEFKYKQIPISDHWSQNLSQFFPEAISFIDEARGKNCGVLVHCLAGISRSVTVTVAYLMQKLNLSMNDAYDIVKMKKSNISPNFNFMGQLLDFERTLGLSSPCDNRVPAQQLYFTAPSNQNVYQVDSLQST
Put plainly: Inhibition of histidine-tagged rat recombinant MKP3 catalytic domain expressed in Escherichia coli BL21(DE3). An outline of the steps: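 Recombinant MKP-3 was expressed from a bacterial plasmid. Phosphatase activity was read from O-methyl fluorescein phosphate hydrolysis in a 25 μL final mixture, incubated 20 or 60 min at ambient temperature. Product fluorescence was read at excitation 485 nm and emission 530 nm. IC50 came from at least six inhibitor concentrations.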

Assay [2] addresses T2, M-phase inducer phosphatase 2 (Homo sapiens, UniProt P30305).
T2 sequence (P30305 whole entry): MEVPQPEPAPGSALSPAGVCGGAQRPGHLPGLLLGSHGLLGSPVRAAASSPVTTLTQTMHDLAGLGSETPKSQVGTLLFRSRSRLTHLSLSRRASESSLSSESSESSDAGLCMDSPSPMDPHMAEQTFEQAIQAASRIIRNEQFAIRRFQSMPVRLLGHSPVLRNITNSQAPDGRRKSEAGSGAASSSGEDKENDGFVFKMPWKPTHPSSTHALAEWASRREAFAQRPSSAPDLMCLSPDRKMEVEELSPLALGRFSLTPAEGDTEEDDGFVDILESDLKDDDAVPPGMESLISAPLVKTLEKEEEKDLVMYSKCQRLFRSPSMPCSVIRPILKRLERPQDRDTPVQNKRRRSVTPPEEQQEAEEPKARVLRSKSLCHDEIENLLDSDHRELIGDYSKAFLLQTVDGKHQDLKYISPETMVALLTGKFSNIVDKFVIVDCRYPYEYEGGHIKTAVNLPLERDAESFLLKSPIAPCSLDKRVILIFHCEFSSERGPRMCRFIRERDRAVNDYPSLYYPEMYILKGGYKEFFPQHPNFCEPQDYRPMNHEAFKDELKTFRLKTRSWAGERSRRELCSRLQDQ
Kind of assay: Inhibition of histidine-tagged full length human Cdc25B expressed in Escherichia coli. The essentials:
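His6-tagged full-length enzyme purified from E. coli on Ni-NTA resin. Substrate is O-methyl fluorescein phosphate. Buffer is 30 mM Tris pH 8.5, 75 mM NaCl, 1 mM EDTA, 0.033% BSA and 1 mM DTT (final). Incubation runs 20 or 60 min at ambient temperature. Fluorescence is read at ex 485 / em 530 nm. IC50 comes from at least six concentrations.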

In assay [3] the target is T2, M-phase inducer phosphatase 2. Kind of assay: Inhibition of histidine-tagged human recombinant Cdc25B catalytic domain expressed in Escherichia coli.
Assay [4] addresses T3, Dual specificity protein phosphatase 1 (Mus musculus, UniProt P28563).
T3 sequence (P28563 whole entry): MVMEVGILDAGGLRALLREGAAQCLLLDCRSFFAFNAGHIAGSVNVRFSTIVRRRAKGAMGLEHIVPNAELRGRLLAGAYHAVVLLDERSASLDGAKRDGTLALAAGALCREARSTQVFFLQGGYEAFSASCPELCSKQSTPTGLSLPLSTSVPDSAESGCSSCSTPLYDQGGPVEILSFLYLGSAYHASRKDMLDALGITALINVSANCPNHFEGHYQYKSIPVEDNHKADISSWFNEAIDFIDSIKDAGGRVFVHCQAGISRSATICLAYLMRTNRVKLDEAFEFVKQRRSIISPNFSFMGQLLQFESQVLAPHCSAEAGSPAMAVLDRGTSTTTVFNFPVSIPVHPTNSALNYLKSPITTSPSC
Kind of assay: Inhibition of histidine-tagged mouse MKP1 catalytic domain expressed in […].

Assay [5] concerns A2780. Put plainly: Antiproliferative activity against human A2780 cells assessed as growth inhibition after 2 days by microscopic analysis. The format is functional, cell-based.
In assay [6] the test system is A2780. Put plainly: Antiproliferative activity against human A2780 cells after 2 days by alamar-blue assay. It is filed as functional, cell-based. Conditions: A2780, 48 h.

Calls of active or inactive are those of the source. The calls are words filed in the database; no cut-off is given here.

By IC50 is commonly meant the concentration at which inhibition is half-maximal.

As to `C[C@@]12CCCc3coc(c31)C(=O)c1cc3c(cc12)C(=O)C1=C(NCCS1(=O)=O)C3=O` [ADOCIAQUINONE B], the IC50 in assay [1] was 1.53 µM; in assay [2], 0.08 µM; in assay [3] it was 0.11 µM; in assay [4], 1.1 µM.

Turning to `CC1=C(NCCO)C(=O)c2ccccc2C1=O`, the concentration for half-maximal inhibition (IC50) in assay [1], in assay [3] and in assay [4] was > 50 µM in each case. Besides, the result in the assay with A2780 [5] was Active.

For `O=C1C2=C(C(=O)c3ccccc31)S(=O)(=O)CCN2`, the IC50 in assay [1] is 42.6 µM; with A2780 [6], 4.3 µM; in assay [3] it was 0.94 µM; in assay [4], 17.8 µM.

As to `O=C1C2=C(C(=O)c3cc4c(cc31)CCCC4)S(=O)(=O)CCN2`, the IC50 is > 50 µM in assay [1], 2.3 µM in assay [3] and 38.7 µM in assay [4].

As to `O=C1C=CC(=O)c2c(O)ccc(O)c21` [NAPHTHAZALIN], the IC50 in assay [1] turned out to be 6.9 µM; in assay [3] it was 1 µM; in assay [4] it was 9.37 µM.

As for `CCOC1=CC(=O)C(=O)c2ccccc21`, the IC50 was 1.35 µM in assay [1], 0.37 µM with A2780 [6], 0.27 µM in assay [3] and 0.82 µM in assay [4].

On to `O=C1c2ccccc2C(=O)c2ccccc21` [ANTHRAQUINONE], for which the IC50 in assay [1] is > 50 µM; in assay [3], 9.51 µM; in assay [4] it was > 50 µM.

For `O=C1C=CC(=O)c2c(O)cccc21` [JUGLONE], the IC50 in assay [1] was found to be 12.4 µM; in the assay on A2780 [6] it was 1.4 µM; in assay [3], 1.98 µM; in assay [4], 13 µM.

For the molecule `O=C1C=CC(=O)c2ccccc21` [NAPHTHOQUINONE], the IC50 came out at 19.8 µM in assay [1], 2.3 µM in the assay on A2780 [6], 2.76 µM in assay [3] and 8.45 µM in assay [4].

With `O=C1C=C(NCCO)C(=O)c2ccccc21`, the IC50 was > 50 µM in assay [1], 64 µM with A2780 [6], > 50 µM in assay [3] and > 50 µM in assay [4].

`O=C1C=CC(=O)c2cc3c(cc21)CCCC3`: the IC50 in assay [1] was > 50 µM; in assay [3], 9.53 µM; in assay [4] it was 21.8 µM.

As for `O=C1C2=C(C(=O)c3c(O)cccc31)S(=O)(=O)CCN2`, the IC50 in assay [1] was > 50 µM; in the assay with A2780 [6], 2.1 µM; in assay [3] it was 0.88 µM; in assay [4], 33.8 µM.

On to `CC1=CC(=O)c2ccccc2C1=O` [MENADIONE], for which the IC50 stood at 20.5 µM in assay [1], 2.6 µM in the assay on A2780 [6], 3.38 µM in assay [3] and 24 µM in assay [4].

`O=C1C=CC(=O)C=C1` [BENZOQUINONE]: the IC50 was > 50 µM in assay [1], 7.8 µM in the assay with A2780 [6], > 50 µM in assay [3] and > 50 µM in assay [4].

In the case of `O=C1c2cc3c(cc2C(=O)C2OC12)CCCC3` (stereo not given), the values for the IC50 in assay [1], in assay [3] and in assay [4] were 49.9 µM, 22.3 µM and > 50 µM, respectively.

Source of the values: ChEMBL document CHEMBL1153892 (Bioorg Med Chem, 2009).
